Experimental findings from ChEMBL document CHEMBL2440109, “Synthesis and antimycobacterial activity of isoniazid derivatives from renewable fatty acids” (2013) are described below.

Holding throughout (type): functional
Assay [1] has as its system Mycobacterium tuberculosis. In words: Antimycobacterial activity against isoniazid-resistant Mycobacterium tuberculosis 1896HF harboring inhA mutant after 7 days by REMA assay. The gist of the method: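 MIC by resazurin microtiter assay. Bacteria suspended in sterile water with glass beads, vortexed, turbidity set to McFarland tube 1 (3.2 × 10^6 CFU/mL), then diluted 1:20 in Middlebrook 7H9. Incubated 37 °C for 7 days, resazurin added, further 2 days at 37 °C. MIC read from colour change.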

The test system of assay [2] is Mycobacterium tuberculosis. In words: Antimycobacterial activity against isoniazid-resistant Mycobacterium tuberculosis ATCC 35822 harboring katG mutant after 7 days by REMA assay. The method, boiled down:
(§1)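 MIC by resazurin microtiter assay. Bacteria suspended in sterile water with glass beads, vortexed, turbidity set to McFarland tube 1 (3.2 × 10^6 CFU/mL), then diluted 1:20 in Middlebrook 7H9. Compounds in DMSO, two-fold serial dilutions (100.0-3.2 µg/mL) in 7H9 with 10% OADC. Incubated 37 °C for 7 days, resazurin added, further 2 days at 37 °C. MIC read from colour change.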

Assay [3] relates to Mycobacterium tuberculosis. Nature of the assay: Antimycobacterial activity against rifampicin-resistant Mycobacterium tuberculosis ATCC 35338 harboring rpoB His-526-Tir gene mutant after 7 days by REMA assay. The method, boiled down:
as §1

For orientation: MIC means the lowest concentration found to suppress growth. A higher MIC goes with a need for much substance.

Converted amounts (≈) assume the structure as drawn. Some results are limits rather than exact numbers.

Regarding `CCCCCCCCCCCCCCCC(=O)NNC(=O)c1ccncc1`, the minimum inhibitory concentration (MIC) is 0.78 µg/mL (≈ 2.08 µM) in assay [1], 0.125 µg/mL (≈ 0.333 µM) in assay [2] and 0.003 µg/mL (≈ 0.00799 µM) in assay [3].

Consider `CCCCCCCCCCCCCCCCCC(=O)NNC(=O)c1ccncc1`, for which the MIC in assay [1] came to 3.12 µg/mL (≈ 7.73 µM); in assay [2], 0.25 µg/mL (≈ 0.619 µM); in assay [3], 0.003 µg/mL (≈ 0.00743 µM).

With `NNC(=O)c1ccncc1` [ISONIAZID], the MIC in assay [1] worked out at 2 µg/mL (≈ 14.6 µM); in assay [2], 2 µg/mL (≈ 14.6 µM); in assay [3], 0.015 µg/mL (≈ 0.109 µM).

As to `CC/C=C\C/C=C\C/C=C\CCCCCCCC(=O)NNC(=O)c1ccncc1`, the MIC was determined as 12.5 µg/mL (≈ 31.4 µM) in assay [1], 25 µg/mL (≈ 62.9 µM) in assay [2] and 0.03 µg/mL (≈ 0.0755 µM) in assay [3].

For the compound `CCCCCCCC/C=C\CCCCCCCC(=O)NN` [OLEOHYDRAZIDE], the minimal inhibitory concentration (MIC) in assay [1] is greater than 100 µg/mL; in assay [2], 50 µg/mL (≈ 169 µM); in assay [3], 50 µg/mL (≈ 169 µM).

`CCCCC/C=C\C/C=C\CCCCCCCC(=O)NNC(=O)c1ccncc1`: the MIC in assay [1] is 12.5 µg/mL (≈ 31.3 µM); in assay [2], 2 µg/mL (≈ 5.01 µM); in assay [3] it was 0.03 µg/mL (≈ 0.0751 µM).

With `CO[C@H]1/C=C/O[C@@]2(C)Oc3c(C)c(O)c4c(O)c(c(/C=N/N5CCN(C)CC5)c(O)c4c3C2=O)NC(=O)/C(C)=C\C=C\[C@H](C)[C@H](O)[C@@H](C)[C@@H](O)[C@@H](C)[C@H](OC(C)=O)[C@@H]1C` [RIFAMPIN], the minimal inhibitory concentration (MIC) in assay [2] is 0.03 µg/mL (≈ 0.0365 µM); in assay [3], greater than 2 µg/mL.

On to `CCCCCCCC/C=C/CCCCCCCC(=O)NNC(=O)c1ccncc1`, for which the MIC is 6.25 µg/mL (≈ 15.6 µM) in assay [1], greater than 50 µg/mL in assay [2] and 0.0019 µg/mL (≈ 0.00473 µM) in assay [3].

For the compound `CCCCCCCC/C=C\CCCCCCCC(=O)O` [OLEIC ACID], the MIC in assay [1], in assay [2] and in assay [3] was greater than 100 µg/mL each time.

Regarding `CCCCCC[C@@H](O)C/C=C\CCCCCCCC(=O)NNC(=O)c1ccncc1`, the results for the MIC in assay [1], in assay [2] and in assay [3] were 12.5 µg/mL (≈ 29.9 µM), 25 µg/mL (≈ 59.9 µM) and 0.015 µg/mL (≈ 0.0359 µM), respectively.

`CCCCCCCC/C=C\CCCCCCCC(=O)NNC(=O)c1ccncc1`: the MIC in assay [1] was found to be 1.56 µg/mL (≈ 3.88 µM); in assay [2], 0.25 µg/mL (≈ 0.623 µM); in assay [3], 0.003 µg/mL (≈ 0.00747 µM).
